Compound activity: PubChem BioAssay, several laboratories
UPR CHOP act – activators of apoptotic CHOP UPR arm, primary screen, cell-based, CHO-CHOP luciferase reporter, luminescence, uHTS; UPR activation; percent of tunicamycin response over DMSO baseline; activation, % at 10 µM; 330,000 compounds, 0.34% hits; AID 449763, 2010;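 active = at 10 µM dose, activation of 40% or more, normalized to positive control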
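Assay system: CHO-CHOP cells, stable luciferase reporter of PERK-eIF2a-CHOP signalling / Buffer or medium: F12 plus 10% serum / Compound dosing: one dose, 10 µM in 0.5% DMSO / Times: 6 h compound treatment, 37 °C / Technique: luciferase luminescence / Read-out: % reporter activation, DMSO baseline versus tunicamycin full activation / Benchmarks: tunicamycin and DMSO controls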
B2AR ag – beta2AR agonists driving receptor internalization, primary screen, cell-based, FAP fluorogen, flow cytometry | AID 504454, 2011 | Beta-2 adrenergic receptor (Homo sapiens), P07550 | response, % (concentration not given with the values) | Am2.2-beta2AR cells | 340,000 compounds, 0.43% hits;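 active = response above a set limit, near 3 SD of response in nonfluorescent compounds, cut at about 42% in these data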
XBP1 UPR activ – activators of adaptive XBP1 UPR arm, primary screen, cell-based, CHO-XBP1 luciferase reporter, luminescence, uHTS; IRE1-XBP1 UPR activation; percent of tunicamycin response, DMSO as zero; activation, % at 20 µM; 330,000 compounds, 0.33% hits;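 active = versus positive control, 20 µM dose yields 30% or more activation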
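assay system = CHO-XBP1 luciferase reporter cells | amount = 1000 cells/well | buffer or medium = F12 plus 10% FBS | compound dosing = single point, 20 µM final compound, 1% DMSO | incubation = 16-18 h cell attachment at 37 °C, then 6 h compound exposure | detection = Steady-Glo luminescence read | controls = tunicamycin 10 µg/mL and vehicle-only wells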
CHOP inh – inhibitors of CHOP promoter induction, primary screen, cell-based, unfolded protein response, luciferase reporter; CHO-K1 CHOP-promoter luciferase, tunicamycin-induced, 15-18 h; inhibition, % at 10 µM; 220,000 compounds, 3.8% hits;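 active = compounds that reduced the stress-induced luciferase reporter signal by more than about 70% of percent inhibition, limit read from the data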
VLA-4 inh – inhibition in human VLA-4 binding assay, primary screen, VLA-4 allosteric modulator project, MLPCN library, flow cytometry, VLA-4 expressing cells. inhibition, % (about 7 µM as worked out from the volumes in the protocol). ligand binding flow cytometry. 330,000 compounds, 0.2% hits. Integrin alpha-4 (Homo sapiens), P13612; in the data active = inhibition above about 50%
Target sequence (P13612 whole entry, looked up): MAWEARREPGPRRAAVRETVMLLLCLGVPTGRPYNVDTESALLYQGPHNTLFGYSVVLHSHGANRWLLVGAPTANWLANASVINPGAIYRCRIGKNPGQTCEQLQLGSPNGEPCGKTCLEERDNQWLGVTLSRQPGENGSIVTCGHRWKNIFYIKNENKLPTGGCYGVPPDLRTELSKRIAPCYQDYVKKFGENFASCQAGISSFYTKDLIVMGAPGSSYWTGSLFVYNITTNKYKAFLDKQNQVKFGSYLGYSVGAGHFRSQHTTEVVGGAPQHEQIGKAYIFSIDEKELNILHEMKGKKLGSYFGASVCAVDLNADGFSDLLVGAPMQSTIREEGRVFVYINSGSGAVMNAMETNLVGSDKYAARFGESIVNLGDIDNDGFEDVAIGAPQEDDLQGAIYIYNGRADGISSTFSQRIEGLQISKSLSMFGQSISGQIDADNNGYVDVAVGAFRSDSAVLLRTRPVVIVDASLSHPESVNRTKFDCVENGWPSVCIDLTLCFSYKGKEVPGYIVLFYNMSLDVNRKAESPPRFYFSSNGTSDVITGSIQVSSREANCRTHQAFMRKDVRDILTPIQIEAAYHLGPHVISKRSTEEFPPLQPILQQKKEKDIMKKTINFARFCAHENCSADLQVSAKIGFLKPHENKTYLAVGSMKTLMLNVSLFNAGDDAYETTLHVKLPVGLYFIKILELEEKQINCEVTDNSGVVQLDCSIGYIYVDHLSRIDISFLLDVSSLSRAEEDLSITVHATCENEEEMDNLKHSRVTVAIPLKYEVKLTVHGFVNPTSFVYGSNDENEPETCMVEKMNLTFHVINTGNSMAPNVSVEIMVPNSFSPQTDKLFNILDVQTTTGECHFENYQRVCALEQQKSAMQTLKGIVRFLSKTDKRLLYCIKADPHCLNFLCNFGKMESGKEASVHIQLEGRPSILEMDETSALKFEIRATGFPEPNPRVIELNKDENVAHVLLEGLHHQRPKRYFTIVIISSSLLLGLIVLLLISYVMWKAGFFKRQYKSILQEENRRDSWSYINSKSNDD
Large screens that a line does not name were inactive; ! = not active in a repeat. This is one part of a sample in which hits are shown more often than they occur.

CC(C)N1CCOC1c1ccccc1 (centres undefined)	none (no result: UPR CHOP act, XBP1 UPR activ, CHOP inh, VLA-4 inh)
CCOC(=O)c1ccc(NC(=O)COC)cc1	none
COc1ccc(OC)c(/C=C/C(=O)N2CCCc3ccccc32)c1	none
Cc1cc(C)cc(NC(=O)c2nnn(Cc3cc(C)ccc3C)c2N)c1	CHOP inh 93
O=C(Cn1ncc(Cl)c(Cl)c1=O)N1CCc2ccccc21	B2AR ag 54.1 (no result: UPR CHOP act, XBP1 UPR activ, VLA-4 inh)
COc1ccc2nc(NC(=O)c3sc4nc(C)cc(C)c4c3N)sc2c1	CHOP inh 74
O=C(Nc1ccccc1Sc1ccccc1)c1ccccc1	CHOP inh 92
CCCCCCCn1ccc(=N)cc1	none
COc1ccc(S(=O)(=O)NC2CCCCC2)cc1C	CHOP inh 83
CNC(=O)/C(C#N)=C/c1ccc(-c2ccccc2[N+](=O)[O-])o1	none
CC(C(=O)Nc1ccccn1)(c1ccccc1)c1ccccc1	none (no result: CHOP inh)
Cc1nc(SCc2nc3c(C)cccc3[nH]2)c2oc3ccccc3c2n1	none (no result: CHOP inh)
O=[N+]([O-])c1ccc(O)c(/C=N\N=C2c3ccccc3-c3ccccc32)c1	CHOP inh 79.2
COc1c(Br)cc(/C=N/n2c(-c3ccccc3)n[nH]c2=S)c(O)c1Br	none (no result: CHOP inh)
Cc1ccsc1/C=N/n1c(C2CCCCC2)n[nH]c1=S	CHOP inh 84
C=CCNC(=O)CC(=O)N/N=C/c1cccc(C)c1	none
CCCn1c(C2CC(=O)N(c3ccc(C)cc3)C2)nc2ccccc21 (centres undefined)	none
CCOc1ccc(OCc2cccc(C(=O)N3CCOCC3)c2)cc1	CHOP inh 85.9
COc1ccccc1Cc1nc(-c2ccc(Br)o2)no1	none
c1ccc(Nc2ccccc2)cc1	none (no result: CHOP inh)
CCOC(=O)Cc1csc(NC(=O)Cc2ccc(Cl)cc2)n1	none
Cc1ccc(NC(=O)c2cc3c(s2)CCCC3)cc1S(=O)(=O)Nc1ccccc1Cl	none
O=C1N/C(=N/N=C/c2ccc(O)cc2)SC1Cc1ccccc1 (centres undefined)	none
COc1cc(C(=O)N2CCN(S(=O)(=O)c3cccc(F)c3)CC2)ccc1OCC(=O)N1CCOCC1	none (no result: CHOP inh)
Cc1ccc(-c2noc(CSc3ccccc3)n2)cc1	none
CCc1cccc(NC(=O)CS(=O)Cc2nc(-c3ccc(C)cc3)oc2C)c1 (centres undefined)	CHOP inh 93
CC12CC3OC3CC1CCC1C2CCC2(C)C1CCC21OCCO1 (centres undefined)	B2AR ag 76 (no result: UPR CHOP act, XBP1 UPR activ, CHOP inh, VLA-4 inh)
Cc1nn(C(=O)c2ccco2)c(C)c1Sc1ccc(Cl)cc1	CHOP inh 73
Cc1nn(-c2ccccc2)c(C)c1NC(=O)COC(=O)/C=C/c1ccccc1	none (no result: CHOP inh)
CCOC(=O)c1ccc(NC(=S)Nc2cccc(C)n2)cc1	CHOP inh 73.7
CCCN(CC(=O)Nc1cc(Cl)cc(Cl)c1)CC(=O)Nc1ccc(F)c(F)c1F	CHOP inh 76
Cc1cc(C)n(-c2cc(N3CCN(C(=O)c4ccc(C(C)(C)C)cc4)CC3)ccc2[N+](=O)[O-])n1	CHOP inh 73.1
Cc1ccc(O)c(C(=O)CC(=O)c2ccccc2Cl)c1	CHOP inh 102.9
COc1ccc(OCc2cccc(C(=O)NN)c2)cc1	CHOP inh 72.3
Cc1ccc(C(=O)O/N=C(\N)c2ccc(Br)cc2)cc1	CHOP inh 72
O=C(/C=C/c1ccc([N+](=O)[O-])cc1)OCC(=O)N1CCCC1	none (no result: CHOP inh)
O=C(Nc1nc(-c2ccccc2)cs1)C1CCCCN1S(=O)(=O)c1ccc(Cl)cc1 (centres undefined)	CHOP inh 70
Cc1ccc(C(=O)O/N=C(\N)c2ccccn2)c(Cl)c1	none (no result: CHOP inh)
CCn1c(C)cc(/C=C2\NC(=O)N(CC(=O)Nc3cccc(C)c3)C2=O)c1C	CHOP inh 81
CCOc1ccccc1NC(=O)C(CC(C)C)NC(=O)C1CCC(C)CC1 (centres undefined)	none
CC(=O)Nc1ccc(Nc2cc(C)nc3c(-c4ccc(Cl)cc4)c(C)nn23)cc1	CHOP inh 84
CC1CCC(C(C)C)C(OC(=O)COC(=O)c2cccn2C)C1 (centres undefined)	none
O=c1nc(SCc2ccccc2Cl)nc(-c2ccc(Cl)cc2)[nH]1	none
CC(C)c1nc(SCC(=O)Nc2cccc(C(F)(F)F)c2)c2c(=O)n(C)c(=O)n(C)c2n1	CHOP inh 70
CCc1c(C#N)c(SCCC(=O)Nc2ccc(F)cc2)nc2c1C(=O)CC(C)(C)C2	CHOP inh 88
CC1CCCC(NC(=O)COC(=O)c2ccccc2NC(=O)c2ccco2)C1C (centres undefined)	CHOP inh 92
O=C(O/N=C1\C(=O)N(c2ccccc2)c2ccccc21)C1CC1	CHOP inh 73
CCCCCc1ccc(S(=O)(=O)NCCc2ccncc2)cc1	CHOP inh 72
O=C(O)CSc1cc(C(=O)c2ccccc2O)cn2c(=O)c3c4c(sc3nc12)CCCC4	CHOP inh 89.4 (no result: UPR CHOP act, XBP1 UPR activ, VLA-4 inh)
O=C(O)Cc1cn(Cc2cccc(Cl)c2)c2ccccc12	none
C#CCCc1ccccc1/C=[N+](/C)[O-]	none (no result: CHOP inh)
Cc1cc(NC(=O)C2CC(c3cccc(Br)c3)=NO2)no1 (centres undefined)	CHOP inh 73
CCC(C(=O)OCC(=O)Nc1cccc(C(C)=O)c1)c1ccccc1 (centres undefined)	none
CCc1c(C)[nH]c(C(=O)OCc2ccccc2)c1C	CHOP inh 79 (no result: UPR CHOP act, XBP1 UPR activ, VLA-4 inh)
O=C(CSc1nnnn1-c1ccccc1)Nc1nc(-c2ccccc2)ns1	CHOP inh 86
Cc1nc2cc(-c3cccc(F)c3)nn2c(C)c1CCC(=O)NC(C)CCc1ccco1 (centres undefined)	CHOP inh 82
C=CCn1cnc2scc(-c3ccc(C)cc3)c2c1=O	CHOP inh 75
O=C(CN1CCN(c2ccccc2)CC1)Nc1ccccc1C(F)(F)F	CHOP inh 95
COc1ccc(C(=O)NCc2ccc3[nH]c(C)cc3c2)cc1OC	none
N#Cc1c(-c2ccc(Cl)cc2)n(O)c2ccccc12	none (no result: UPR CHOP act, XBP1 UPR activ, CHOP inh, VLA-4 inh)
N/C(=N\OC(=O)c1ccc(Cl)cc1Cl)c1ccccn1	CHOP inh 79
COc1ccc(C2=CC(=O)C[C@H](c3ccc(OC)cc3)C2)cc1	none (no result: CHOP inh)
CN(Cc1ccccc1)c1ccc(C(CC(N)=O)NC(=O)c2ccc(Br)cc2)cc1[N+](=O)[O-] (centres undefined)	none (no result: CHOP inh)
CCOC(=O)c1cnn(C)c1NC(=O)c1ccc([N+](=O)[O-])cc1	none (no result: CHOP inh)
COc1ccc(-c2noc(Cc3ccccc3OC)n2)cc1	CHOP inh 92
